In ChEMBL document CHEMBL5724801, “EUbOPEN Chemogenomics Library - Multiplex” (2024):
Where “and” joins values, the source holds several entries; their conditions need not be identical. Equal entries are not always repeated.

Tested on: Fibroblast
Assay: Multiplex assay against human fibroblast
Assay type: toxicity, cell-based
In short: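 Values for tubulin, mitochondrial-mass and membrane-permeability phenotypes are per cents of cells with healthy nuclei. These cells were identified by CellPathfinder machine-learning gating of live cells that had been stained at seeding with Hoechst33342, BioTracker Green Microtubule Cytoskeleton Dye, MitoTracker Red and Annexin V Alexa Fluor 680 and imaged on a CQ1 microscope at 37°C and 5% CO2 after compound addition. The gating first set Hoechst high-intensity objects apart from normal cells, then split normal cells into healthy, pyknosed or fragmented nuclei, and pyknosed cells into mitotic or apoptotic.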

[1] = 12 h, 1 µM, compound concentration 1 uM
[2] = 12 h, 10 µM, compound concentration 10 uM
[3] = 24 h, 1 µM, compound concentration 1 uM
[4] = 24 h, 10 µM, compound concentration 10 uM
[5] = 48 h, 1 µM, compound concentration 1 uM
[6] = 48 h, 10 µM, compound concentration 10 uM

Cc1cc(C(C#N)c2ccc(Cl)cc2)c(Cl)cc1NC(=O)c1cc(I)cc(I)c1O (stereo not drawn) [CLOSANTEL]
Population Fragmented Nuclei (%) [1]: 11% and 4.88%
Population Healthy Nuclei (%) [1]: 69% and 80%
Population Hoechst High Intensity Objects (%) [1]: 0%
Population Membrane Permeable-Phenotype (%) [1]: 3.62% and 2.44%
Population Mitochondria Different-Phenotype (%) [1]: 10.14% and 4.88%
Population Mitotic Cells (%) [1]: 97.5% and 87.1%
Population Normal (%) [1]: 100%
Population Pyknosed Nuclei (%) [1]: 20% and 15.12%
Population Tubulin-Different-Phenotype (%) [1]: 11.59%
Total Cell Count [1]: 200 and 205
Population Fragmented Nuclei (%) [2]: 14.05% and 6.49%
Population Healthy Nuclei (%) [2]: 60.33% and 78.38%
Population Hoechst High Intensity Objects (%) [2]: 0%
Population Membrane Permeable-Phenotype (%) [2]: 3.42% and 2.76%
Population Mitochondria Different-Phenotype (%) [2]: 8.22% and 6.21%
Population Mitotic Cells (%) [2]: 95.16% and 78.57%
Population Normal (%) [2]: 100%
Population Pyknosed Nuclei (%) [2]: 25.62% and 15.14%
Population Tubulin-Different-Phenotype (%) [2]: 12.33% and 14.48%
Total Cell Count [2]: 242 and 185
Population Apoptotic (%) [3]: 11.76% and 28.57%
Population Fragmented Nuclei (%) [3]: 7.66% and 4.52%
Population Healthy Nuclei (%) [3]: 77.03% and 88.44%
Population Hoechst High Intensity Objects (%) [3]: 0%
Population Membrane Permeable-Phenotype (%) [3]: 1.17% and 0.57%
Population Mitochondria Different-Phenotype (%) [3]: 7.6% and 4.55%
Population Mitotic Cells (%) [3]: 88.24% and 71.43%
Population Normal (%) [3]: 100%
Population Pyknosed Nuclei (%) [3]: 15.32% and 7.04%
Population Tubulin-Different-Phenotype (%) [3]: 12.28% and 13.07%
Total Cell Count [3]: 222 and 199
Population Apoptotic (%) [4]: 10.53% and 22.73%
Population Fragmented Nuclei (%) [4]: 9.54% and 3.72%
Population Healthy Nuclei (%) [4]: 74.69% and 84.57%
Population Hoechst High Intensity Objects (%) [4]: 0%
Population Membrane Permeable-Phenotype (%) [4]: 2.22% and 2.52%
Population Mitochondria Different-Phenotype (%) [4]: 3.89% and 5.03%
Population Mitotic Cells (%) [4]: 89.47% and 77.27%
Population Normal (%) [4]: 100%
Population Pyknosed Nuclei (%) [4]: 15.77% and 11.7%
Population Tubulin-Different-Phenotype (%) [4]: 12.78% and 13.84%
Total Cell Count [4]: 241 and 188
Population Apoptotic (%) [5]: 35.29% and 17.65%
Population Fragmented Nuclei (%) [5]: 10.13% and 6.91%
Population Healthy Nuclei (%) [5]: 82.38% and 85.25%
Population Hoechst High Intensity Objects (%) [5]: 0%
Population Membrane Permeable-Phenotype (%) [5]: 1.07% and 1.62%
Population Mitotic Cells (%) [5]: 64.71% and 82.35%
Population Normal (%) [5]: 100%
Population Pyknosed Nuclei (%) [5]: 7.49% and 7.83%
Population Tubulin-Different-Phenotype (%) [5]: 8.02% and 14.05%
Total Cell Count [5]: 227 and 217
Population Apoptotic (%) [6]: 33.33% and 66.67%
Population Fragmented Nuclei (%) [6]: 6.69% and 4.66%
Population Healthy Nuclei (%) [6]: 88.85% and 92.23%
Population Hoechst High Intensity Objects (%) [6]: 0%
Population Membrane Permeable-Phenotype (%) [6]: 0.84% and 3.93%
Population Mitochondria Different-Phenotype (%) [6]: 12.13% and 3.93%
Population Mitotic Cells (%) [6]: 66.67% and 33.33%
Population Normal (%) [6]: 100%
Population Pyknosed Nuclei (%) [6]: 4.46% and 3.11%
Population Tubulin-Different-Phenotype (%) [6]: 5.02% and 12.36%
Total Cell Count [6]: 269 and 193

CCCCC1=NC2(CCCC2)C(=O)N1Cc1ccc(-c2ccccc2-c2nnn[nH]2)cc1 [IRBESARTAN]
Population Apoptotic (%) [1]: 40% and 38%
Population Fragmented Nuclei (%) [1]: 14% and 24%
Population Healthy Nuclei (%) [1]: 67% and 55%
Population Hoechst High Intensity Objects (%) [1]: 1% and 3%
Population Membrane Permeable-Phenotype (%) [1]: 0% and 7%
Population Mitochondria Different-Phenotype (%) [1]: 5% and 2%
Population Mitotic Cells (%) [1]: 59% and 61%
Population Normal (%) [1]: 98% and 96%
Population Pyknosed Nuclei (%) [1]: 17% and 20%
Population Tubulin-Different-Phenotype (%) [1]: 28% and 43%
Total Cell Count [1]: 159 and 187
Population Apoptotic (%) [2]: 60% and 45%
Population Fragmented Nuclei (%) [2]: 11% and 32%
Population Healthy Nuclei (%) [2]: 74% and 48%
Population Hoechst High Intensity Objects (%) [2]: 3% and 7%
Population Membrane Permeable-Phenotype (%) [2]: 3% and 12%
Population Mitochondria Different-Phenotype (%) [2]: 4% and 3%
Population Mitotic Cells (%) [2]: 40% and 54%
Population Normal (%) [2]: 96% and 92%
Population Pyknosed Nuclei (%) [2]: 13% and 18%
Population Tubulin-Different-Phenotype (%) [2]: 37% and 53%
Total Cell Count [2]: 151 and 129
Population Apoptotic (%) [3]: 47% and 31%
Population Fragmented Nuclei (%) [3]: 19% and 25%
Population Healthy Nuclei (%) [3]: 69% and 57%
Population Hoechst High Intensity Objects (%) [3]: 2% and 3%
Population Membrane Permeable-Phenotype (%) [3]: 1%
Population Mitochondria Different-Phenotype (%) [3]: 3% and 0%
Population Mitotic Cells (%) [3]: 52% and 68%
Population Normal (%) [3]: 97% and 96%
Population Pyknosed Nuclei (%) [3]: 10% and 16%
Population Tubulin-Different-Phenotype (%) [3]: 22% and 40%
Total Cell Count [3]: 170 and 183
Population Apoptotic (%) [4]: 56% and 45%
Population Healthy Nuclei (%) [4]: 74% and 47%
Population Hoechst High Intensity Objects (%) [4]: 1% and 2%
Population Membrane Permeable-Phenotype (%) [4]: 3% and 8%
Population Mitochondria Different-Phenotype (%) [4]: 7% and 5%
Population Mitotic Cells (%) [4]: 44% and 55%
Population Normal (%) [4]: 98% and 97%
Population Pyknosed Nuclei (%) [4]: 16%
Population Tubulin-Different-Phenotype (%) [4]: 37% and 60%
Total Cell Count [4]: 155 and 125
Population Apoptotic (%) [5]: 60% and 55%
Population Fragmented Nuclei (%) [5]: 21% and 31%
Population Healthy Nuclei (%) [5]: 69% and 58%
Population Hoechst High Intensity Objects (%) [5]: 3% and 2%
Population Membrane Permeable-Phenotype (%) [5]: 0% and 2%
Population Mitochondria Different-Phenotype (%) [5]: 4% and 1%
Population Mitotic Cells (%) [5]: 40% and 44%
Population Normal (%) [5]: 96% and 97%
Population Pyknosed Nuclei (%) [5]: 8% and 10%
Population Tubulin-Different-Phenotype (%) [5]: 31% and 39%
Total Cell Count [5]: 173 and 178
Population Apoptotic (%) [6]: 61% and 37%
Population Fragmented Nuclei (%) [6]: 14% and 37%
Population Healthy Nuclei (%) [6]: 66% and 48%
Population Hoechst High Intensity Objects (%) [6]: 2% and 0%
Population Membrane Permeable-Phenotype (%) [6]: 1% and 3%
Population Mitochondria Different-Phenotype (%) [6]: 5% and 1%
Population Mitotic Cells (%) [6]: 38% and 62%
Population Normal (%) [6]: 97% and 99%
Population Pyknosed Nuclei (%) [6]: 18% and 13%
Population Tubulin-Different-Phenotype (%) [6]: 38% and 58%
Total Cell Count [6]: 141 and 117
